The text below walks through data of ChEMBL document CHEMBL3525967, “In vitro glucuronidation of the antibacterial triclocarban and its oxidative metabolites” (Drug Metab Dispos, 2012).

The subject of data set [1] is Liver microsome. The data set can be described thus: Intrinsic clearance in Sprague-Dawley rat liver microsomes after 30 mins by LC-ESI-MS analysis. The data set is classed as ADME. The note with it: 0.5 h. Summed up:
(§1)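 2'-OH-TCC at 0.2, 0.5, 1, 2, 3, 5, 10 and 50 µM incubated with liver microsomes (alamethicin, MgCl2, saccharolactone, UDPGA; 37 °C), sampled at 5, 10, 15 and 30 min. Samples ≥5 µM diluted 1:9 in ACN; LC-ESI-MS. KM and vmax fitted from rate vs concentration; intrinsic clearance derived from these; mean and SD of three.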
On the technique in general: Liver microsomes are vesicles of endoplasmic reticulum, rich in cytochrome P450 enzymes.

The next data set concerns Liver. The data set can be described thus: Intrinsic clearance in B6C3F1 mouse liver microsomes after 30 mins by LC-ESI-MS analysis. The conditions noted are these: 0.5 h. The data set is classed as ADME. Summed up:
as §1

Data set [2] deals with Liver microsome. The data set is described as follows: Drug metabolism in Sprague-Dawley rat liver microsomes assessed as N-glucuronide-triclocarban formation incubated for 5 mins prior to UDPGA addition measured after 5 to 30 mins by LC-UV analysis. The data set is classed as ADME. The gist of the method: (§2)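 Microsomes or UGT Supersomes (5 µg protein) were held 15 min on ice with alamethicin in 100 mM potassium phosphate pH 7.4. TCC was added at 10 µM (2% DMSO) with 10 mM MgCl2 and 10 mM saccharolactone, pre-warmed 5 min at 37 °C, then started with UDPGA. Samples at 5, 10, 15 and 30 min were quenched in ACN. Product was read by LC-UV at 265 nm; rate came from regression over time, three incubations.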

Data set [3] in a line: Drug excretion in human urine. The note with it: read-out: Drug excretion. The data set is classed as ADME.
In data set [4] the test system is Liver microsome. The data set is described as follows: Drug metabolism in human liver microsomes assessed as N'-glucuronide-triclocarban formation incubated for 5 mins prior to UDPGA addition measured after 30 mins by LC-UV-ESI-MS/MS analysis. The data set is classed as ADME. The note with it: 0.5 h. The gist of the method:
(§3)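 Pooled human kidney or liver microsomes (liver: 25 mixed-gender donors), 5 µg protein, in 200 µL 100 mM potassium phosphate pH 7.4. Alamethicin pre-treated on ice 15 min. Final 10 µM TCC (2% DMSO), with 10 mM MgCl2 and 10 mM saccharolactone, preincubated 5 min at 37 °C. Started with UDPGA (20 mM stock). Sampled at 5, 10, 15 and 30 min into ACN containing 1 µM DCC internal standard.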

In data set [5] the target is T1, UDP-glucuronosyltransferase 1A6 (Homo sapiens, UniProt P19224).
T1 sequence (P19224 whole entry): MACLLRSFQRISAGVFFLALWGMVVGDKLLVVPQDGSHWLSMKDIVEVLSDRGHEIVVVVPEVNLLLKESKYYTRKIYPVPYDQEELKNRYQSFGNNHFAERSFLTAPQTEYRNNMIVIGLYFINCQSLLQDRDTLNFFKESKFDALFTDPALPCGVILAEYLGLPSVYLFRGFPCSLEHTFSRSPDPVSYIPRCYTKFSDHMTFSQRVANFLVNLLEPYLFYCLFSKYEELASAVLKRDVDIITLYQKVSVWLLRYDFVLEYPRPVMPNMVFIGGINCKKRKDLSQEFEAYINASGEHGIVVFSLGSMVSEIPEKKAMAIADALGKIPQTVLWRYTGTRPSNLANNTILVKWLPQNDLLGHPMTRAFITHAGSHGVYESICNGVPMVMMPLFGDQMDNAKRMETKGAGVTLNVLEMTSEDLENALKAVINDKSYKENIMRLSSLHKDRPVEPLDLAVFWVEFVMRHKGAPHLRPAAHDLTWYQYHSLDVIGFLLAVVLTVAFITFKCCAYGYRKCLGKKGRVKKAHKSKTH
The data set is described as follows: Drug metabolism assessed as human UGT1A6-mediated N-glucuronide-triclocarban formation expressed in baculovirus infected insect sf9 cells incubated for 5 mins prior to UDPGA addition measured after 5 to 30 mins by LC-UV analysis. The data set is classed as ADME. The gist of the method: as §2

For data set [6], the target named is T2, UDP-glucuronosyltransferase 2B4 (Homo sapiens, UniProt P06133).
T2 sequence (P06133 whole entry): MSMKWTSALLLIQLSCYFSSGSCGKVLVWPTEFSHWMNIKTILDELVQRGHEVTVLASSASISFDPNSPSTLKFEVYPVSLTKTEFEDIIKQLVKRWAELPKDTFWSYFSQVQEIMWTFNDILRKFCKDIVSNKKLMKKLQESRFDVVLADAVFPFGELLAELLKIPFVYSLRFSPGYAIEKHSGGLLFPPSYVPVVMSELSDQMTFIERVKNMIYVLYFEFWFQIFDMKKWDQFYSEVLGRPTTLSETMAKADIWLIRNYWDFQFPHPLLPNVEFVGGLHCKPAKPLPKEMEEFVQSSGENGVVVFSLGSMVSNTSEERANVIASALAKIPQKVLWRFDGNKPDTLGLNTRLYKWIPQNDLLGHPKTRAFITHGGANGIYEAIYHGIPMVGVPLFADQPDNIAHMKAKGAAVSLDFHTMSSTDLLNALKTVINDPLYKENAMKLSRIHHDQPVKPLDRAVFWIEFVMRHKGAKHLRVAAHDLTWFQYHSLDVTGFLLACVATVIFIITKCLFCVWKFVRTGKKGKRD
The data set can be described thus: Drug metabolism assessed as human UGT2B4-mediated N-glucuronide-triclocarban formation expressed in baculovirus infected insect sf9 cells incubated for 5 mins prior to UDPGA addition measured after 5 to 30 mins by LC-UV analysis. The data set is classed as ADME. Summed up:
as §2

In data set [7] the test system is Liver microsome. The data set is described as follows: Drug metabolism in human liver microsomes assessed as N'-glucuronide-triclocarban formation incubated for 5 mins prior to UDPGA addition measured after 5 to 30 mins by LC-UV analysis. The data set is classed as ADME. The gist of the method:
as §3

The nature of data set [8]: Drug excretion in Swiss webster mouse urine assessed as 6-O-glucuronide-triclocarban formation at 5 mg/kg, po by LC-MS analysis. The data set is classed as ADME, organism-based. More on the design: dose 5 mg/kg, route oral. The note with it: in vivo. Summed up: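 Mice were housed two per metabolic cage, with blank urine collected over the 24 h before dosing. TCC was given by oral gavage as a 1 mg/mL solution in 20/80 DMSO/PEG400 (v/v) at 5 mg/kg. Urine was collected at 0-24 h and 24-48 h and analysed by online LC-MS. Values are the mean of two independent experiments.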

Data set [9] in a line: Drug excretion in Sprague-Dawley rat urine assessed as N'-glucuronide-triclocarban formation at 1 mg/kg, po by LC-MS analysis. The data set is classed as ADME, organism-based. More on the design: dose 1 mg/kg, route oral. The note with it: in vivo.
The nature of data set [10]: Drug metabolism in human kidney microsomes assessed as N'-glucuronide-triclocarban formation incubated for 5 mins prior to UDPGA addition measured after 5 to 30 mins by LC-UV analysis. The data set is classed as ADME. Summed up:
as §3

The nature of data set [11]: Drug metabolism in cynomolgus monkey liver microsomes assessed as N-glucuronide-triclocarban formation incubated for 5 mins prior to UDPGA addition measured after 30 mins by LC-UV-ESI-MS/MS analysis. The data set is classed as ADME, Macaca fascicularis. The conditions noted are these: 0.5 h. The gist of the method:
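TCC was incubated at 10 µM (2% DMSO) in 100 mM phosphate pH 7.4 with alamethicin-treated microsomes or Supersomes, 10 mM MgCl2 and 10 mM saccharolactone. After 5 min pre-incubation at 37 °C, UDPGA was added to start the reaction. Protein was raised up to 2 mg/mL. Samples were quenched in ACN with 1 µM DCC internal standard, centrifuged, and N-glucuronides detected by LC-ESI-MS/MS in SRM mode.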

For `O=C(Nc1ccc(Cl)c(Cl)c1)Nc1ccc(Cl)cc1O`, the CLH is 2860 µL/min/mg with Liver microsome [1] and 1450 µL/min/mg with Liver.

As for `O=C(Nc1ccc(Cl)cc1)Nc1ccc(Cl)c(Cl)c1` [TRICLOCARBAN], the Drug metabolism result in the data set on Liver microsome [2] is “metabolite_not_detected”; with Liver microsome [4], “metabolite_detected”; in data set [5] it was “metabolite_not_detected”; in data set [6] it was “metabolite_not_detected”; with Liver microsome [7] it was “metabolite_not_detected”; in data set [10], “metabolite_not_detected”. Further, the Drug metabolism result in data set [11] is recorded as “metabolite_detected”. Further, the dose excreted in data set [3] was 25%. The figures for the Drug excretion result in [8] and in [9] were “metabolite_detected” and “metabolite_not_detected”, respectively.
